In brackets after ≈: the same amount, converted by molar mass.
What was measured:
Assay type in all cases: functional
Pseudomonas aeruginosa [1] = assay: Antimicrobial activity against Pseudomonas aeruginosa PA431 expressing IMP-1 beta-lactamase
Procedure, shortened: (§1)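 Well-characterized MBL-producing control strains from earlier studies: nine P. aeruginosa and one A. baumannii. MIC was read in μg/ml and used to set screening breakpoints for MBL producers.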

Pseudomonas aeruginosa [2] = assay: Antimicrobial activity against Pseudomonas aeruginosa PA552 expressing IMP-1 beta-lactamase; procedure, shortened: as §1
Pseudomonas aeruginosa [3] = assay: Antimicrobial activity against Pseudomonas aeruginosa PA386 expressing IMP-13 beta-lactamase; procedure, shortened: as §1
Pseudomonas aeruginosa [4] = assay: Antimicrobial activity against Pseudomonas aeruginosa PA550 expressing VIM-1 beta-lactamase; procedure, shortened: as §1
Pseudomonas aeruginosa [5] = assay: Antimicrobial activity against Pseudomonas aeruginosa PA373 expressing VIM-2 beta-lactamase; procedure, shortened: as §1
Pseudomonas aeruginosa [6] = assay: Antimicrobial activity against Pseudomonas aeruginosa PA399 expressing VIM-2 beta-lactamase; procedure, shortened: as §1
Pseudomonas aeruginosa [7] = assay: Antimicrobial activity against Pseudomonas aeruginosa PA430 expressing VIM-4 beta-lactamase; procedure, shortened: as §1
Pseudomonas aeruginosa [8] = assay: Antimicrobial activity against Pseudomonas aeruginosa PA554 expressing GIM-1 beta-lactamase; procedure, shortened: as §1
Acinetobacter baumannii = assay: Antimicrobial activity against Acinetobacter baumannii AB551 expressing SIM-1 beta-lactamase; procedure, shortened: as §1
Pseudomonas aeruginosa [9] = assay: Antimicrobial activity against Pseudomonas aeruginosa PA553 expressing SPM-1 beta-lactamase; procedure, shortened: as §1
Pseudomonas aeruginosa [10] = assay: Antimicrobial activity against metallo-beta-lactamase-negative Pseudomonas aeruginosa isolate PA339
Procedure, shortened: (§2)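 MBL-negative clinical P. aeruginosa isolates with reduced imipenem susceptibility, collected at the study hospital, some from cystic fibrosis patients. Species identity was confirmed by automated Gram-negative identification card. MIC was read in μg/ml.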

Pseudomonas aeruginosa [11] = assay: Antimicrobial activity against metallo-beta-lactamase-negative Pseudomonas aeruginosa isolate PA340; procedure, shortened: as §2
Pseudomonas aeruginosa [12] = assay: Antimicrobial activity against metallo-beta-lactamase-negative Pseudomonas aeruginosa isolate PA341; procedure, shortened: as §2
Pseudomonas aeruginosa [13] = assay: Antimicrobial activity against metallo-beta-lactamase-negative Pseudomonas aeruginosa isolate PA342; procedure, shortened: as §2
Pseudomonas aeruginosa [14] = assay: Antimicrobial activity against metallo-beta-lactamase-negative Pseudomonas aeruginosa isolate PA346; procedure, shortened: as §2
Pseudomonas aeruginosa [15] = assay: Antimicrobial activity against metallo-beta-lactamase-negative Pseudomonas aeruginosa isolate PA349; procedure, shortened: as §2
Pseudomonas aeruginosa [16] = assay: Antimicrobial activity against metallo-beta-lactamase-negative Pseudomonas aeruginosa isolate PA350; procedure, shortened: as §2
Pseudomonas aeruginosa [17] = assay: Antimicrobial activity against metallo-beta-lactamase-negative Pseudomonas aeruginosa isolate PA352; procedure, shortened: as §2
Pseudomonas aeruginosa [18] = assay: Antimicrobial activity against metallo-beta-lactamase-negative Pseudomonas aeruginosa isolate PA355; procedure, shortened: as §2
Pseudomonas aeruginosa [19] = assay: Antimicrobial activity against metallo-beta-lactamase-negative Pseudomonas aeruginosa isolate PA356; procedure, shortened: as §2
Pseudomonas aeruginosa [20] = assay: Antimicrobial activity against metallo-beta-lactamase-negative Pseudomonas aeruginosa isolate PA360; procedure, shortened: as §2
Pseudomonas aeruginosa [21] = assay: Antimicrobial activity against metallo-beta-lactamase-negative Pseudomonas aeruginosa isolate PA361; procedure, shortened: as §2
Pseudomonas aeruginosa [22] = assay: Antimicrobial activity against metallo-beta-lactamase-negative Pseudomonas aeruginosa isolate PA362; procedure, shortened: as §2
Pseudomonas aeruginosa [23] = assay: Antimicrobial activity against metallo-beta-lactamase-negative Pseudomonas aeruginosa isolate PA364; procedure, shortened: as §2
Pseudomonas aeruginosa [24] = assay: Antimicrobial activity against metallo-beta-lactamase-negative Pseudomonas aeruginosa isolate PA368; procedure, shortened: as §2
Pseudomonas aeruginosa [25] = assay: Antimicrobial activity against metallo-beta-lactamase-negative Pseudomonas aeruginosa isolate PA370; procedure, shortened: as §2
Pseudomonas aeruginosa [26] = assay: Antimicrobial activity against metallo-beta-lactamase-negative Pseudomonas aeruginosa isolate PA376
Pseudomonas aeruginosa [27] = assay: Antimicrobial activity against metallo-beta-lactamase-negative Pseudomonas aeruginosa isolate PA377; procedure, shortened: as §2
Pseudomonas aeruginosa [28] = assay: Antimicrobial activity against metallo-beta-lactamase-negative Pseudomonas aeruginosa isolate PA380; procedure, shortened: as §2
Pseudomonas aeruginosa [29] = assay: Antimicrobial activity against metallo-beta-lactamase-negative Pseudomonas aeruginosa isolate PA381; procedure, shortened: as §2
Pseudomonas aeruginosa [30] = assay: Antimicrobial activity against metallo-beta-lactamase-negative Pseudomonas aeruginosa isolate PA382; procedure, shortened: as §2
Pseudomonas aeruginosa [31] = assay: Antimicrobial activity against metallo-beta-lactamase-negative Pseudomonas aeruginosa isolate PA395; procedure, shortened: as §2
Pseudomonas aeruginosa [32] = assay: Antimicrobial activity against metallo-beta-lactamase-negative Pseudomonas aeruginosa isolate PA734 isolated from patient with cystic fibrosis; procedure, shortened: as §2
Pseudomonas aeruginosa [33] = assay: Antimicrobial activity against metallo-beta-lactamase-negative Pseudomonas aeruginosa isolate PA736 isolated from patient with cystic fibrosis; procedure, shortened: as §2
Pseudomonas aeruginosa [34] = assay: Antimicrobial activity against metallo-beta-lactamase-negative Pseudomonas aeruginosa isolate PA758 isolated from patient with cystic fibrosis; procedure, shortened: as §2
Pseudomonas aeruginosa [35] = assay: Antimicrobial activity against metallo-beta-lactamase-negative Pseudomonas aeruginosa isolate PA774 isolated from patient with cystic fibrosis; procedure, shortened: as §2
Pseudomonas aeruginosa [36] = assay: Antimicrobial activity against Pseudomonas aeruginosa isolate PA399 expressing VIM-2 beta-lactamase
Pseudomonas aeruginosa [37] = assay: Antimicrobial activity against Pseudomonas aeruginosa isolate PA462 expressing VIM-2 beta-lactamase
Pseudomonas aeruginosa [38] = assay: Antimicrobial activity against Pseudomonas aeruginosa isolate PA465 expressing VIM-2 beta-lactamase
Pseudomonas aeruginosa [39] = assay: Antimicrobial activity against Pseudomonas aeruginosa isolate PA469 expressing VIM-2 beta-lactamase
Pseudomonas aeruginosa [40] = assay: Antimicrobial activity against Pseudomonas aeruginosa isolate PA475 expressing VIM-2 beta-lactamase
Pseudomonas aeruginosa [41] = assay: Antimicrobial activity against Pseudomonas aeruginosa isolate PA477 expressing VIM-2 beta-lactamase
Pseudomonas aeruginosa [42] = assay: Antimicrobial activity against Pseudomonas aeruginosa isolate PA481 expressing VIM-2 beta-lactamase
Pseudomonas aeruginosa [43] = assay: Antimicrobial activity against Pseudomonas aeruginosa isolate PA500 expressing VIM-1 beta-lactamase
Pseudomonas aeruginosa [44] = assay: Antimicrobial activity against Pseudomonas aeruginosa isolate PA510 expressing VIM-2 beta-lactamase
Pseudomonas aeruginosa [45] = assay: Antimicrobial activity against metallo-beta-lactamase-negative Pseudomonas aeruginosa isolate PA459; procedure, shortened: as §2
Pseudomonas aeruginosa [46] = assay: Antimicrobial activity against metallo-beta-lactamase-negative Pseudomonas aeruginosa isolate PA460
Pseudomonas aeruginosa [47] = assay: Antimicrobial activity against metallo-beta-lactamase-negative Pseudomonas aeruginosa isolate PA479
Pseudomonas aeruginosa [48] = assay: Antimicrobial activity against metallo-beta-lactamase-negative Pseudomonas aeruginosa isolate PA483
Pseudomonas aeruginosa [49] = assay: Antimicrobial activity against metallo-beta-lactamase-negative Pseudomonas aeruginosa isolate PA494
Pseudomonas aeruginosa [50] = assay: Antimicrobial activity against metallo-beta-lactamase-negative Pseudomonas aeruginosa isolate PA507; procedure, shortened: as §2
Pseudomonas aeruginosa [51] = assay: Antimicrobial activity against metallo-beta-lactamase-negative Pseudomonas aeruginosa isolate PA509

## CC(C)(O/N=C(\C(=O)N[C@@H]1C(=O)N2C(C(=O)[O-])=C(C[n+]3ccccc3)CS[C@H]12)c1csc(N)n1)C(=O)O [CEFTAZIDIME]
Pseudomonas aeruginosa [1]
  MIC: ≥ 64 µg/mL
Pseudomonas aeruginosa [2]
  MIC: ≥ 64 µg/mL
Pseudomonas aeruginosa [3]
  MIC: ≥ 64 µg/mL
Pseudomonas aeruginosa [4]
  MIC: ≥ 64 µg/mL
Pseudomonas aeruginosa [5]
  MIC: ≥ 64 µg/mL
Pseudomonas aeruginosa [6]
  MIC: ≥ 64 µg/mL
Pseudomonas aeruginosa [7]
  MIC: ≥ 64 µg/mL
Pseudomonas aeruginosa [8]
  MIC: ≥ 64 µg/mL
Acinetobacter baumannii
  MIC: ≥ 64 µg/mL
Pseudomonas aeruginosa [9]
  MIC: ≥ 64 µg/mL
Pseudomonas aeruginosa [10]
  MIC: 8 µg/mL (≈ 14.6 µM)
Pseudomonas aeruginosa [11]
  MIC: 4 µg/mL (≈ 7.32 µM)
Pseudomonas aeruginosa [12]
  MIC: ≥ 64 µg/mL
Pseudomonas aeruginosa [13]
  MIC: 4 µg/mL (≈ 7.32 µM)
Pseudomonas aeruginosa [14]
  MIC: 4 µg/mL (≈ 7.32 µM)
Pseudomonas aeruginosa [15]
  MIC: 8 µg/mL (≈ 14.6 µM)
Pseudomonas aeruginosa [16]
  MIC: 4 µg/mL (≈ 7.32 µM)
Pseudomonas aeruginosa [17]
  MIC: 4 µg/mL (≈ 7.32 µM)
Pseudomonas aeruginosa [18]
  MIC: 4 µg/mL (≈ 7.32 µM)
Pseudomonas aeruginosa [19]
  MIC: 4 µg/mL (≈ 7.32 µM)
Pseudomonas aeruginosa [20]
  MIC: 16 µg/mL (≈ 29.3 µM)
Pseudomonas aeruginosa [21]
  MIC: ≥ 64 µg/mL
Pseudomonas aeruginosa [22]
  MIC: 32 µg/mL (≈ 58.5 µM)
Pseudomonas aeruginosa [23]
  MIC: 4 µg/mL (≈ 7.32 µM)
Pseudomonas aeruginosa [24]
  MIC: 4 µg/mL (≈ 7.32 µM)
Pseudomonas aeruginosa [25]
  MIC: 8 µg/mL (≈ 14.6 µM)
Pseudomonas aeruginosa [26]
  MIC: 16 µg/mL (≈ 29.3 µM)
Pseudomonas aeruginosa [27]
  MIC: 8 µg/mL (≈ 14.6 µM)
Pseudomonas aeruginosa [28]
  MIC: 4 µg/mL (≈ 7.32 µM)
Pseudomonas aeruginosa [29]
  MIC: 4 µg/mL (≈ 7.32 µM)
Pseudomonas aeruginosa [30]
  MIC: 4 µg/mL (≈ 7.32 µM)
Pseudomonas aeruginosa [31]
  MIC: ≥ 64 µg/mL
Pseudomonas aeruginosa [32]
  MIC: 4 µg/mL (≈ 7.32 µM)
Pseudomonas aeruginosa [33]
  MIC: ≥ 64 µg/mL
Pseudomonas aeruginosa [34]
  MIC: 4 µg/mL (≈ 7.32 µM)
Pseudomonas aeruginosa [35]
  MIC: ≥ 64 µg/mL
Pseudomonas aeruginosa [36]
  MIC: ≥ 64 µg/mL
Pseudomonas aeruginosa [37]
  MIC: ≥ 64 µg/mL
Pseudomonas aeruginosa [38]
  MIC: ≥ 64 µg/mL
Pseudomonas aeruginosa [39]
  MIC: ≥ 64 µg/mL
Pseudomonas aeruginosa [40]
  MIC: ≥ 64 µg/mL
Pseudomonas aeruginosa [41]
  MIC: ≥ 64 µg/mL
Pseudomonas aeruginosa [42]
  MIC: ≥ 64 µg/mL
Pseudomonas aeruginosa [43]
  MIC: ≥ 64 µg/mL
Pseudomonas aeruginosa [44]
  MIC: ≥ 64 µg/mL
Pseudomonas aeruginosa [45]
  MIC: 32 µg/mL (≈ 58.5 µM)
Pseudomonas aeruginosa [46]
  MIC: 32 µg/mL (≈ 58.5 µM)
Pseudomonas aeruginosa [47]
  MIC: ≥ 64 µg/mL
Pseudomonas aeruginosa [48]
  MIC: ≥ 64 µg/mL
Pseudomonas aeruginosa [49]
  MIC: 32 µg/mL (≈ 58.5 µM)
Pseudomonas aeruginosa [50]
  MIC: 32 µg/mL (≈ 58.5 µM)
Pseudomonas aeruginosa [51]
  MIC: 32 µg/mL (≈ 58.5 µM)

## COLISTIN
Pseudomonas aeruginosa [36]
  MIC: 1 µg/mL
Pseudomonas aeruginosa [37]
  MIC: 1 µg/mL
Pseudomonas aeruginosa [38]
  MIC: 2 µg/mL
Pseudomonas aeruginosa [39]
  MIC: 1 µg/mL
Pseudomonas aeruginosa [40]
  MIC: 1 µg/mL
Pseudomonas aeruginosa [41]
  MIC: 1 µg/mL
Pseudomonas aeruginosa [42]
  MIC: 1 µg/mL
Pseudomonas aeruginosa [43]
  MIC: 1 µg/mL
Pseudomonas aeruginosa [44]
  MIC: 1 µg/mL
Pseudomonas aeruginosa [45]
  MIC: 1 µg/mL
Pseudomonas aeruginosa [46]
  MIC: 1 µg/mL
Pseudomonas aeruginosa [47]
  MIC: 1 µg/mL
Pseudomonas aeruginosa [48]
  MIC: 1 µg/mL
Pseudomonas aeruginosa [49]
  MIC: 1 µg/mL
Pseudomonas aeruginosa [50]
  MIC: 1 µg/mL
Pseudomonas aeruginosa [51]
  MIC: 2 µg/mL

Reference: ChEMBL document CHEMBL1275252, “First survey of metallo-beta-lactamases in clinical isolates of Pseudomonas aeruginosa in a German university hospital” (2010)
